Test results from ChEMBL document CHEMBL1125680, “Quinazolinone cholecystokinin-B receptor ligands” (J Med Chem, 1991).

Assays:
[1] = target: T1, Gastrin/cholecystokinin type B receptor (Mus musculus) (UniProt P56481); assay: Inhibition of [125I]-labeled CCK-8 sulfate binding to cholecystokinin type B receptor in mouse brain membranes; type: cell membranes; settings: Membrane, concentration not given here
T1 sequence (whole entry): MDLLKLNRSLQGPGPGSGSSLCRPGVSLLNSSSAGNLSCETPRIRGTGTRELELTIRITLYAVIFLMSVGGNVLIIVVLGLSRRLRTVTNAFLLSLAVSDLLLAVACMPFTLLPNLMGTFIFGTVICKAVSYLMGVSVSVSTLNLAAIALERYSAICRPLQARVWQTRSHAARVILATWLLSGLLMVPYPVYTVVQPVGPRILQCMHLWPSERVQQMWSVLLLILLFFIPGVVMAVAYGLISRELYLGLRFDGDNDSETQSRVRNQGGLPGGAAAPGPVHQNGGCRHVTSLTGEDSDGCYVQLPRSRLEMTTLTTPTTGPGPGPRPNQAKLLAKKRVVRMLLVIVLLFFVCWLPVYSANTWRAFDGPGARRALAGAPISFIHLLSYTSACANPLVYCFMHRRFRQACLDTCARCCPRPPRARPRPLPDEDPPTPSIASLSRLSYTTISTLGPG
How it was run: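 Mouse brain membranes as the CCK-B receptor source, with 125I-labelled CCK-8 sulfate as the radioligand, following the Chang and Lotti method.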

[2] = target: T2, Cholecystokinin receptor type A (Rattus norvegicus) (UniProt P30551); assay: Inhibition of [3H]-labeled L-364,718 binding to Cholecystokinin type A receptor in rat pancreas; settings: concentration not given here
T2 sequence (whole entry): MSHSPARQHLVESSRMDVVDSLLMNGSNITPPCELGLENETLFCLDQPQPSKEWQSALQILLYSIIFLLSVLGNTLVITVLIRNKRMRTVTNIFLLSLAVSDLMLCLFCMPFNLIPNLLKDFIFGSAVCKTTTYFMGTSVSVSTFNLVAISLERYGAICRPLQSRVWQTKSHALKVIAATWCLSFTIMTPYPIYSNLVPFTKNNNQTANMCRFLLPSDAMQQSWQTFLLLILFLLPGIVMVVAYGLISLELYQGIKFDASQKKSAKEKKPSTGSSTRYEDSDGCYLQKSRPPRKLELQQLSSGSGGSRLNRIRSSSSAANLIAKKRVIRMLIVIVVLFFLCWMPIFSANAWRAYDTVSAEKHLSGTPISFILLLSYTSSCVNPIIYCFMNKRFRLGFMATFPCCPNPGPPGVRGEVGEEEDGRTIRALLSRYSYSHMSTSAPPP

[3] = target: T3, Gastrin/cholecystokinin type B receptor (Mus musculus, UniProt P56481); assay: Inhibition of [125I]CCK-8 sulfate binding to cholecystokinin type B receptor in mouse brain membranes.; type: cell membranes
T3 sequence (P56481 whole entry): T1 sequence (whole entry)

`O=c1c2ccccc2nc(CCc2c[nH]c3ccccc23)n1-c1ccccc1Cl` was tested. Which inhibition [1] did it give?
The inhibition was 44%.

How did the inhibition [2] turn out when `COc1cccc(-n2c(CCc3c[nH]c4ccc(Br)cc34)nc3ccccc3c2=O)c1` was run?
Its inhibition is 5%.

For `O=c1c2ccccc2nc(CCc2c[nH]c3ccccc23)n1-c1ccccc1C(F)(F)F`, which inhibition [1] is on record?
The inhibition was 35%.

With `O=c1c2ccccc2nc(CCc2c[nH]c3ccccc23)n1-c1cccc(C(F)(F)F)c1` as the compound, how does the inhibition [2] read?
The inhibition was 6%.

What about the IC50 [3] of the same compound?
The IC50 was 480 nM.

With `O=c1c2ccccc2nc(CCc2c[nH]c3ccccc23)n1-c1ccccc1F` as the compound, how does the inhibition [1] read?
Its inhibition is 75%.

With `CC(C)Oc1cccc(-n2c(CCc3c[nH]c4ccc(Br)cc34)nc3ccccc3c2=O)c1` as the compound, how does the inhibition [2] read?
The inhibition was -6%.

How did the IC50 [3] turn out when `O=c1c2ccccc2nc(CCc2c[nH]c3ccc(Br)cc23)n1-c1cccc(OC2CCCC2)c1` was run?
Its IC50 is 67 nM.

Which IC50 [3] does the source give for `CCCOc1cccc(-n2c(CCc3c[nH]c4ccc(Br)cc34)nc3ccccc3c2=O)c1` here?
Its IC50 is 58 nM.

How did the inhibition [2] turn out when `CCc1cccc(-n2c(CCc3c[nH]c4ccc(Br)cc34)nc3ccccc3c2=O)c1` was run?
Its inhibition is -5%.

How did the inhibition [1] turn out when `COc1ccccc1-n1c(CCc2c[nH]c3ccccc23)nc2ccccc2c1=O` was run?
Its inhibition is 74%.
